The source made the active and inactive calls. The rule behind the calls is not given here.
Tests used:
[1] = test system: Mycobacterium leprae; assay: Effect on Mycobacterium leprae recombinant DNA gyrase expressed in Escherichia coli assessed as enhancement of supercoiled pBR322 DNA cleavage
[2] = test system: Mycobacterium leprae; assay: Antibacterial activity in Mycobacterium leprae infected mouse foot-pad model assessed as parasite killing at 150 mg/kg/day after 9 months; assay type: functional
[3] = test system: Mycobacterium leprae; assay: Inhibition of Mycobacterium leprae recombinant DNA gyrase expressed in Escherichia coli assessed as inhibition of pBR322 DNA supercoiling
In short: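 His-tagged M. leprae GyrA and GyrB were expressed separately in E. coli, purified by nickel chelate chromatography, and reconstituted (1 U gyrase). Substrate was 0.4 μg relaxed pBR322 in 40 mM Tris-HCl pH 7.5, 25 mM KCl, 20 mM Mg acetate, 2 mM spermidine, 4 mM DTT, tRNA, BSA, and 3 mM ATP, run 1 h at 30°C.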

[4] = test system: Mycobacterium leprae; assay: Antibacterial activity against Mycobacterium leprae at 5 ug/mL after 11 to 18 days; assay type: functional
[5] = test system: Mycobacterium leprae; assay: Antibacterial activity in Mycobacterium leprae infected mouse foot-pad model assessed as parasite killing at >150 mg/kg/day after 9 months; assay type: functional
[6] = test system: Mycobacterium leprae; assay: Antibacterial activity in Mycobacterium leprae infected mouse foot-pad model assessed as parasite killing at 15 mg/kg/day after 9 months; assay type: functional
[7] = test system: Mycobacterium leprae; assay: Antibacterial activity in Mycobacterium leprae infected mouse foot-pad model assessed as parasite killing at 50 mg/kg/day after 9 months; assay type: functional
[8] = test system: Mycobacterium leprae; assay: Antibacterial activity in Mycobacterium leprae infected mouse foot-pad model assessed as parasite killing at >300 mg/kg/day after 9 months; assay type: functional
[9] = test system: Mycobacterium leprae; assay: Antibacterial activity in Mycobacterium leprae infected mouse foot-pad model assessed as parasite killing at 25 mg/kg/day after 9 months; assay type: functional

SMILES	CC25 [1] [µg/mL]	IC50 [3] [µg/mL]	Activity [4]	further results
CC1COc2c(N3CCN(C)CC3)c(F)cc3c(=O)c(C(=O)O)cn1c23 (stereo not drawn) [OFLOXACIN]	10	10	20	Activity [2]: >99%
C[C@H]1COc2c(N3CCN(C)CC3)c(F)cc3c(=O)c(C(=O)O)cn1c23.C[C@H]1COc2c(N3CCN(C)CC3)c(F)cc3c(=O)c(C(=O)O)cn1c23.O [LEVOFLOXACIN]	3	7	–	–
O=C(O)c1cn(C2CC2)c2cc(N3CCNCC3)c(F)cc2c1=O [CIPROFLOXACIN]	–	3.5	32	Activity [5]: >99%
COc1c(N2CCNC(C)C2)c(F)cc2c(=O)c(C(=O)O)cn(C3CC3)c12 (stereo not drawn) [GATIFLOXACIN]	1	2	–	–
C[C@@H]1CN(c2c(F)c(N)c3c(=O)c(C(=O)O)cn(C4CC4)c3c2F)C[C@H](C)N1 [SPARFLOXACIN]	1	5	–	Activity [6]: >99%
CCn1cc(C(=O)O)c(=O)c2cc3c(cc21)OCO3 [OXOLINIC ACID]	–	170	–	Activity [1]: inactive
CC1CN(c2cc3c(cc2F)c(=O)c(C(=O)O)cn3-c2ccc(F)cc2F)CCN1 (stereo not drawn) [TEMAFLOXACIN]	11	26	29	Activity [7]: >99%
NC1CCN(c2c(F)cc3c(=O)c(C(=O)O)cn(C4CC4)c3c2Cl)C1 (stereo not drawn) [CLINAFLOXACIN]	0.6	3	–	–
CCn1cc(C(=O)O)c(=O)c2cc(F)c(N3CCN(C)CC3)cc21 [PEFLOXACIN]	–	23	29	Activity [8]: >99%
N[C@@H]1CN(c2c(F)cc3c(=O)c(C(=O)O)cn([C@@H]4C[C@@H]4F)c3c2Cl)CC12CC2 [SITAFLOXACIN ANHYDROUS]	0.5	1	–	Activity [9]: >99%
C[C@H]1NCc2cc(-c3ccc4c(=O)c(C(=O)O)cn(C5CC5)c4c3OC(F)F)ccc21 [GARENOXACIN]	3	3.5	–	–
CCn1cc(C(=O)O)c(=O)c2ccc(C)nc21 [NALIDIXIC ACID]	–	300	–	Activity [1]: inactive
COc1c(N2C[C@@H]3CCCN[C@@H]3C2)c(F)cc2c(=O)c(C(=O)O)cn(C3CC3)c12 [MOXIFLOXACIN]	–	–	–	Activity [2]: >99%

From ChEMBL document CHEMBL1145475, “Expression and purification of an active form of the Mycobacterium leprae DNA gyrase and its inhibition by quinolones” (Antimicrob Agents Chemother, 2007)
